Screens: PubChem, The Scripps Research Institute Molecular Screening Center
In the library only some 2.5% were active in any assay of this set; here they are far more common.
HTRA1 inh: HTRA1 (human) protease inhibition; Q92743; recombinant HTRA1, FP-rhodamine activity-based probe, fluorescence polarization; inhibition, % at 5.96 µM; 0.5% of 340,000 active; AID 504803; in the data active = inhibition above about 36%;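 note: 0% = enzyme with DMSO and 100% = wells lacking enzyme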
mABHD4 FP: ABHD4 (mouse) inhibition, primary FP screen; Q8VD66; inhibition, % at 8.92 µM; purified mABHD4, FP-Rh probe fluorescence polarization; 0.54% of 370,000 active;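 active = inhibition exceeding the mean over every tested compound plus 3 SD, cut at about 30% in these data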;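 note: 0% = plate median of compound wells and 100% = S159A mutant with DMSO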
Target sequence (Q8VD66 whole entry, looked up): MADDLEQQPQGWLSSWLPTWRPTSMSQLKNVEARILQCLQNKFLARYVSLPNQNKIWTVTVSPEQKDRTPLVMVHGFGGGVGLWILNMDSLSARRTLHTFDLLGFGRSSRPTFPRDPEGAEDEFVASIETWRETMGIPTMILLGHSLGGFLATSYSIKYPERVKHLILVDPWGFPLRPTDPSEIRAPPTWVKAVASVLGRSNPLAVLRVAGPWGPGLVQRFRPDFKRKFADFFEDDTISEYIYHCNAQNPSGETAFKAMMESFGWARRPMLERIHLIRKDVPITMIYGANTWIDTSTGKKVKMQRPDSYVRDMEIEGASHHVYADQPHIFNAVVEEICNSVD
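Assay system: wild-type mouse ABHD4 protein; compound: single nominal dose of 8.92 µM, 0.89% DMSO final; schedule: 45 min + 60 min at 25 °C; measured by: FP readout, ex 525 nm / em 598 nm; evaluation: % inhibition of FP-Rh probe binding versus controls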
TCR CD3 inh: inhibitors of human TCR-CD3 interaction; AID 651800; 0.37% of 360,000 active; TAMRA-labeled TCR probe fluorescence, biochemical; inhibition, % at 9.4 µM;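 note: recombinant mutant TCR 2C K166C tagged with TAMRA read by polarization; 0% = receptor in buffer alone and 100% = receptor with positive control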
SIAE inh: blocks human sialic acid acetylesterase. Q9HAT2. SIAE FP-Rh probe binding, fluorescence polarization. inhibition, % at 9.66 µM. 0.69% of 370,000 active. AID 1053197;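 active = inhibition above a cutoff: mean of compounds within the control limits plus 3 SD of those, cut at about 17% in these data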;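 note: 0% = plate median of compound wells and 100% = probe without SIAE protein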
PRMT1 FP inh: PRMT1 (human) inhibition, primary screen; recombinant PRMT1, activity-based probe fluorescence polarization; 1.3% of 370,000 active; inhibition, % at 2.79 µM;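 active = inhibition above about 21% made by adding two undisclosed values, limit read from the data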
BSA TAMRA ctr: interferes with TAMRA-BSA probe, flagging TCR-CD3 hits; shares compounds with TCR CD3 inh; TAMRA-labeled BSA probe fluorescence counterscreen; inhibition, % at 9.4 µM; 10% of 1,200 active; AID 652035; in the data active = inhibition above about 23%;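 note: 0% = buffer low control and 100% = reference high control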
TCR-CD3 conf: TCR-CD3 interaction inhibition, confirmation; shares compounds with TCR CD3 inh; TAMRA-labeled TCR probe fluorescence binding assay; inhibition, % at 9.4 µM; 48% of 1,200 active; AID 652036
PRMT1 confirm: confirmation of human PRMT1 inhibitors; inhibition, % at 2.79 µM; recombinant His-PRMT1, activity-based probe fluorescence polarization; shares compounds with PRMT1 FP inh; 42% of 3,300 active; AID 687036;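 active = mean inhibition across replicates above the hit cutoff derived for the earlier primary screen, cut at about 22% in these data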
ABHD4 confirm: confirmation of mouse ABHD4 inhibitors. shares compounds with mABHD4 FP. 55% of 1,800 active. inhibition, % at 8.92 µM. purified mABHD4, FP-Rh probe fluorescence polarization;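 active = mean inhibition across replicates above the hit cutoff set in the primary screen, cut at about 30% in these data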;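 note: 0% = wild-type ABHD4 with DMSO and 100% = catalytically dead S159A mutant with DMSO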
SIAE inh conf: human SIAE inhibition, confirmation. shares compounds with SIAE inh. SIAE FP-Rh activity-based probe, fluorescence polarization. inhibition, % at 9.66 µM. 13% of 2,300 active;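 active = mean inhibition of the replicates above the hit cutoff set in the primary screen, cut at about 17% in these data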;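 note: 0% = SIAE with DMSO and probe and 100% = probe without SIAE; inhibitors lower polarization as more probe stays unbound to SIAE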
An asterisk follows results filed as active; · = not tested or not shown; ! = repeats disagree. Cut-off read from the data, not from the text of the source, unless noted: active = inhibition above about 19%; inactive = the rest.

SMILES	HTRA1 inh	mABHD4 FP	TCR CD3 inh	SIAE inh	PRMT1 FP inh	BSA TAMRA ctr	TCR-CD3 conf	ABHD4 confirm	others
O=C1/C(=C/C=C/c2ccco2)SC(=S)N1NS(=O)(=O)c1ccccc1	25	46*	22*	7	53*	-14	21*	14
O=C(Cc1ccccc1)NNC(=S)NC(=O)c1cccnc1	·	1	27*	17*	0	-6	21*	·	SIAE inh conf=2
Cc1csc(Nc2cccc3ccccc23)n1	1	6	-3	3	6	·	·	·
Cc1[nH]c2ccccc2c1CC(=O)Nc1ccc(Nc2cccnc2)c(Br)c1	·	5	-6	12	0	·	·	·
COc1cc(OC)c2cc(C(=O)N/N=C/c3cccc(OC)c3O)[nH]c2c1	15	32*	24*	12	-3	-11	7	58*
C/C(=N\NC(=O)c1ccccc1O)C1C(=O)c2ccccc2C1=O	30	46*	33*	9	1	-17	42*	64*
Cc1cc(C(=O)N/N=C/c2cc(Cl)cc([N+](=O)[O-])c2O)c2ccccc2n1	7	32*	36*	7	8	-13	39*	37*
CSc1nc(NCCOCCO)c2sc3nc(-c4ccco4)c4c(c3c2n1)CCC4	-36	8	20*	7	41*	-3	0	·	PRMT1 confirm=24*
C=CCN(Cc1nc(-c2ccccc2)no1)C(=O)c1ccco1	2	6	3	-2	-4	·	·	·
C[C@H]1CN([C@@H](C)CO)C(=O)c2cc(Br)cnc2O[C@@H]1CN(C)S(=O)(=O)c1ccccc1	3	0	3	-1	2	·	·	·
C#CCN1c2ccccc2Sc2cccnc21	7	5	47*	8	63*	2	2	·	PRMT1 confirm=13
O=C(N/N=C\c1c(O)ccc2ccccc12)c1ccc(Cn2cccn2)o1	18	28	24*	24*	2	-18	25*	·	SIAE inh conf=2
COc1ccc(Nc2nc3ccccc3s2)cc1	6	2	4	6	2	·	·	·
CCN(CC(=O)Nc1ccc(NC(C)=O)cc1)C(=O)Cc1cccc2ccccc12	-2	-6	-2	1	-2	·	·	·
CC1(C)CC(=O)C(C=Nc2ccc(N)cc2)=C(O)C1	26	35*	23*	11	9	0	-1	-7
CN(c1ccccc1C(=O)Nc1ccccc1-c1ccccc1)S(C)(=O)=O	-1	-1	9	-2	1	·	·	·
COc1cc(NCCCCC(C)N)c2nccc(C)c2c1 (stereo not given)	15	19	4	9	3	·	·	·
Cc1onc(-c2c(Cl)cccc2Cl)c1CO/N=C(\C#N)c1c(Cl)cccc1Cl	-9	-11	3	-6	0	·	·	·
O=S1(=O)c2ccc(N3CCCC3)cc2Oc2ccccc2CN1Cc1cn(Cc2ccccc2C(F)(F)F)nn1	·	1	·	2	2	·	·	·
CNc1ccccc1	-1	4	1	0	-1	·	·	·
O=C(NC1CC1)c1c(O)c2ccccc2[nH]c1=O	1	6	6	7	-2	·	·	·
O=C(COC(=O)c1cc(-c2cccc3ccccc23)nc2ccccc12)NC1CCS(=O)(=O)C1 (stereo not given)	31	38*	30*	25*	25*	54*	38*	8	SIAE inh conf=15
N#CCCN(CCC#N)C(=O)C1c2ccccc2Oc2ccccc21	31	103*	124*	67*	48*	11	8	2	SIAE inh conf=3
COC(=O)c1ccc2c(c1)SC1=C(CCCC1=O)N2	28	35*	37*	19*	25*	76*	57*	32*	SIAE inh conf=23*
CCc1noc(C)c1C(=O)OCC(=O)c1ccccc1OC	-10	-2	1	1	-2	·	·	·
SMILES	HTRA1 inh	mABHD4 FP	TCR CD3 inh	SIAE inh	PRMT1 FP inh	BSA TAMRA ctr	TCR-CD3 conf	ABHD4 confirm	others
C[C@@H]1CN([C@@H](C)CO)C(=O)CCCn2cc(nn2)CO[C@H]1CN(C)C(=O)C1CCCCC1	·	0	4	3	-2	·	·	·
O=C1CC(SC(=Nc2ccccc2)Nc2ccccc2)C(=O)N1c1ccc(Cl)cc1 (stereo not given)	-3	-5	-7	-7	-1	·	·	·
COc1ccc(S(=O)(=O)N/N=C(/C)c2ccncc2)cc1	1	5	13	-1	4	·	·	·
Nc1cc(-c2ccccc2)ccc1O	19	28	-3	5	4	·	·	·
O=C1c2ccc3c4c(ccc(c24)C(=O)N1CCCCO)C(=O)N(CCCCO)C3=O	18	38*	34*	17	9	40*	25*	27
O=C1CCC(=O)c2ccc3c4c(ccc1c24)CC3	1	28	34*	19*	27*	-5	2	·	PRMT1 confirm=6;SIAE inh conf=-6
O=c1c(O)c(-c2ccc(O)c(O)c2)oc2cc(O)cc(O)c12	21	34*	19*	18*	15	-20	18	33*	SIAE inh conf=4
C/C(=N\NC(=S)NCCc1ccccc1)c1ccc(O)cc1O	29	14	28*	17*	2	-16	8	·	SIAE inh conf=20*
Cn1cccc1Cc1nnc(SCC(=O)Nc2nccs2)n1C	4	0	9	3	6	·	·	·
O=C(N/N=C/c1cc(Br)cc(Br)c1O)c1cccc(N2CCCC2=O)c1	18	12	37*	41*	0	-14	48*	·	SIAE inh conf=20*
CN(C)S(=O)(=O)c1cccc(-c2csc(N/N=C/c3ccco3)n2)c1	-4	14	6	3	11	·	·	·
Oc1cccc(CN2CCOCC2)c1O	27	42*	27*	3	33*	0	10	6	PRMT1 confirm=9
COc1ccc2c(n1)Sc1nc3ccccc3nc1N2	3	32*	48*	9	78*	-3	1	10	PRMT1 confirm=20
CN(c1ccccc1)S(=O)(=O)c1ccc(NC(=O)CC(=O)c2ccccc2)cc1	-20	32*	56*	-69	0	7	5	-73
CCO/C(C)=N/Oc1cccc(N(C)C)c1	·	43*	26*	23*	15	10	2	·	SIAE inh conf=12
O=C1NC(=O)C(c2ccccc2[N+](=O)[O-])=C1Nc1ccc(O)c(Cl)c1	27	43*	20*	19*	14	-16	-3	3	SIAE inh conf=-1
